Results from different studies.
Each line is one published result; the experiments were not run side by side.
Target: Serine/threonine-protein kinase 32B (STK32B, Homo sapiens, UniProt Q9NY57)

Compound	read-out	method	concentration	remaining binding
c1cncc(-c2cccc(Nc3nccc(NC4CCCCC4)n3)c2)c1	binding	competition with immobilised ligand	10 µM	100%
O=C(NCCCN1CCOCC1)c1ccc(Nc2nccc(-c3cc4ccccc4s3)n2)cc1	binding	competition with immobilised ligand	1 µM	100%
FC(F)(F)c1ccc2c(c1)nc(-c1cccnc1)n2C1CC1	cell-free assay	competition with immobilised ligand	1 µM	100%
CCN1CCN(Cc2ccc(C(=O)Nc3ccc(C)c(Oc4ccc5c(c4)CC(=O)N5)c3)cc2C(F)(F)F)CC1	binding	competition with immobilised ligand	1 µM	92%
Nc1ncc2c(n1)-c1c([nH]c3ccc(C#CC4CC4)cc13)CCCC2	binding	competition with immobilised ligand	1 µM	100%
c1cnn2ncc(-c3ccnc(N4CCC45COC5)n3)c2c1	binding	–	1 µM	93%
Cc1cnc(Nc2ccc(C(=O)N3CCC(N4CCCC4)CC3)cc2)nc1-c1cc2ccccc2s1	binding	competition with immobilised ligand	1 µM	100%
CN(C)c1nccc(-c2cnc3ncccn23)n1	binding	–	1 µM	88%
CNC(=O)c1ccc(Nc2ncc(C(F)(F)F)c(NCc3nccnc3N(C)S(C)(=O)=O)n2)cc1	cell-free assay	competition with immobilised ligand	0.1 µM	97%
C[C@H]1CCN(c2nccc(-c3cnn4ncccc34)n2)C1	binding	–	1 µM	100%
C[C@@H](c1cccc(C#N)c1)n1cc(Cl)cc(C(N)=O)c1=N	cell-free assay	competition with immobilised ligand	1 µM	100%
F[C@@H]1CCN(c2nccc(-c3cnn4ncccc34)n2)C1	binding	–	1 µM	100%
O=C(Nc1c[nH]nc1C(=O)NC1CCNCC1)c1cc(F)cc(F)c1	binding	competition with immobilised ligand	1 µM	57%
O=C(NCCCC1CCCCC1)c1ccc(CNC(=O)c2cnn(-c3ccccc3)c2C(F)(F)F)cc1	cell-free assay	competition with immobilised ligand	0.1 µM	100%
C[C@@H](c1ccc(-n2cnc3c(N)ncnc32)cc1)N1CCc2nn(C)c(Cc3ccccc3)c2C1=O	binding	competition with immobilised ligand	0.1 µM	99%
O=C1NC(c2ccccn2)Sc2ccccc21 (stereo not drawn)	cell-free assay	competition with immobilised ligand	1 µM	100%
COc1cnc(Nc2cccc(S(N)(=O)=O)c2)nc1N1CCN(c2ccccc2)C(=O)C1	binding	competition with immobilised ligand	1 µM	90%
CN(C)c1ncc(F)c(-c2cnn3ncccc23)n1	binding	–	1 µM	100%
O=C(c1ccc(Nc2nccc(-c3cc4ccccc4s3)n2)cc1)N1CCC(N2CCCC2)CC1	binding	competition with immobilised ligand	1 µM	100%
O=C(Nc1cnc(Oc2ccc(F)cc2)nc1)N1CCc2ncccc2[C@@H]1c1ccc(F)cc1	cell-free assay	competition with immobilised ligand	1 µM	87%
N[C@H]1CCN(c2nccc(-c3cnn4ncccc34)n2)C1	binding	–	1 µM	100%
